In paper PMC7449315 (Journal for Immunotherapy of Cancer, 2020):

Key:
[1] = molecular target: IDO1 (Homo sapiens, UniProt P14902); assay: IDO1 activity in ex vivo LPS-stimulated whole blood from M4112-treated patients
[2] = tested on: kynurenine and tryptophan in the plasma; assay: phase I trial: plasma kynurenine and tryptophan; assay type: in vivo, human
In short: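 In this open-label dose-escalation study, patients received the test compound orally twice daily (100–800 mg, three per cohort, 28-day cycles). Plasma was collected on cycle 1 day 1 and day 15 (predose and 1, 2, 4 and 6 h postdose), day 8 (predose), and cycle 2 day 1 (predose and 2 h). Kynurenine and tryptophan were quantified by LC-MS/MS, ratios were calculated, and values were normalized to baseline.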

Sequence of IDO1 (P14902 whole entry): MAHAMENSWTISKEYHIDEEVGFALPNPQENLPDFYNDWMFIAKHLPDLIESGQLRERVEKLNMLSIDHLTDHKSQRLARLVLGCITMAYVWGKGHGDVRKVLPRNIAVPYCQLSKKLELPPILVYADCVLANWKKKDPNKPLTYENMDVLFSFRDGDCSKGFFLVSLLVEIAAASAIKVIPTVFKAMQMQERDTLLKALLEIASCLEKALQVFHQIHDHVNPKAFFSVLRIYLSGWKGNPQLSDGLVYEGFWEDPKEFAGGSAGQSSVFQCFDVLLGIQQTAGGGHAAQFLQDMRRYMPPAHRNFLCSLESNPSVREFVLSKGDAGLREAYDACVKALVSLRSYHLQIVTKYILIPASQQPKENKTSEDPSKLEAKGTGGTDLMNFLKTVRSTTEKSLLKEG

## NS(=O)(=O)[C@H]1CC[C@](F)(CC[C@H]2c3ccccc3-c3cncn32)CC1 [M4112]
[1]; 800 mg two times per day, throughout the dosing interval
  IDO1 activity inhibited: Approximately 90%
[1]; across all doses tested
  IDO1 inhibition in ex vivo stimulated blood: rapid onset of IDO1 inhibition
[1]; post-M4112 administration
  time of maximum IDO1 inhibition: 1 to 4 h
[1]; steady state
  dose dependence of IDO1 inhibition: trend toward dose-dependent IDO1 inhibition
[2]; cycle 1 day 1, after 6 hours
  plasma kynurenine:tryptophan ratio: decrease
[2]; day 1 of cycle 1, up to 6 hours after the first dose, all dose levels
  decrease in plasma kynurenine levels: 12%–35
[2]; day 1 of cycle 1, 200 mg two times per day and above
  plasma tryptophan levels: increased
[2]; day 15 of cycle 1
  plasma kynurenine levels: returned to at least baseline levels
